# Rows were chosen to be rich in hits. Some 2.9% of all compounds tested hit in one or more screens of this group.
# CAL PDZ FP-1: inhibitors of human CAL PDZ peptide binding | Q9HD26 | purified CAL PDZ, TMR-peptide fluorescence polarization, 1 h | inhibition, % at 24.9 µM | hit rate 0.92% among 300,000;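 active = mean inhibition of at least 30% with at least half of replicates also reaching 30%; inconclusive = no clear call, values can overlap the other calls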;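 note: 0% = DMSO neutral control and 100% = excess unlabeled competitor peptide PRC23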
# CAL PDZ FP-2: human CAL PDZ-peptide interaction inhibition. Q9HD26. purified CAL PDZ, TMR-peptide fluorescence polarization, 1 h. inhibition, % at 20 µM. hit rate 0.02% among 330,000. AID 504414;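 active = highest replicate inhibition of at least 40%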;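 note: plate controls were DMSO neutral control wells for no effect and unlabeled competitor peptide control wells for full effect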
#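 Material – purified CerCALP PDZ construct · Detection – FP readout, S and P plane fluorescence · Measure – percent inhibition from loss of millipolarization · Controls – unlabelled peptide for full inhibition, DMSO wells as neutral · Probe or stimulus – TMR-labelled reporter peptide T*-PRC34 bound in PDZ groove · Times – 1 h at RT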
# S100A4 MyoIIA: inhibitors of human S100A4 binding to myosin IIA peptide; P26447; S100A4/TAMRA-MyoIIA peptide fluorescence polarization; inhibition, % at 10.7 µM; hit rate 0.14% among 360,000; AID 652163;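 active = mean inhibition of at least 70% across replicates, with every replicate also reaching that level; inconclusive = mean inhibition reaches 70% but some replicates fall short; inactive = mean inhibition below 70%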
# Target sequence (P26447 whole entry, looked up): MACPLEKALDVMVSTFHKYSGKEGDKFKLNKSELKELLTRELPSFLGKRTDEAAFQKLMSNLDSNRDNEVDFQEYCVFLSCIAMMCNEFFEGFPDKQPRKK
#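 Test system – S100A4 monomer (human) · Compound – single-point compound testing · Schedule – 5 min incubation before reading · Probe or stimulus – TAMRA-labelled myosin IIA heavy-chain peptide probe, 5 nM · Benchmarks – neutral control DMSO, positive control TFP · Medium – Calcium-containing HEPES buffer, pH 7.2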
# ERAP1 inh: inhibitors of human ERAP1 aminopeptidase; Q9NZ08; recombinant ERAP1, Leu-AMC fluorescence, 60 min; inhibition, % at 10.7 µM; hit rate 0.15% among 340,000; AID 652197;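 active = mean replicate inhibition of at least 30%, or all replicates individually reaching that 30% level; inactive = mean below 30% and not every replicate reaching it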;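 note: 0% = neutral control wells and 100% = L-leucinethiol positive control wells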
# SIRT5 block: blocks human SIRT5 desuccinylation of peptide. AID 652115. hit rate 1.1% among 330,000. inhibition, % at 15 µM. Purified SirT5, succinyl-peptide AMC, trypsin-coupled fluorescence. Q9NXA8; in the data active = inhibition above about 15%; inconclusive = no clear call, values can overlap the other calls
# Target sequence (Q9NXA8 whole entry, looked up): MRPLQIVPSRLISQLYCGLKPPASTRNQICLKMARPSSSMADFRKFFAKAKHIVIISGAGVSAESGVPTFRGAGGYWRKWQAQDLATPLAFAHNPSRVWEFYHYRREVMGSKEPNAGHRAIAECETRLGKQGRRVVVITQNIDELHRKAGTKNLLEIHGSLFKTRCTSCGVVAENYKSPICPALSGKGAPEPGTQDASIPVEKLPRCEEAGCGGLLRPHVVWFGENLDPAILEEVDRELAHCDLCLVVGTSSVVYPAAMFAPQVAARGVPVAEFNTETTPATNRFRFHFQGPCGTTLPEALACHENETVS
# DENV2 CPE: DENV2-induced cell death inhibition | DENV2-infected cells, cytopathic effect rescue, plate reader | CPE inhibition, % at 9.99 µM | hit rate 1.7% among 350,000; in the data active = CPE inhibition above about 20%, passing the limit was not always enough; inconclusive = no clear call, values can overlap the other calls; tested in BHK-21 cells;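 note: 0% = median of neutral control wells and 100% = median of positive control wells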
# Active calls of the source: *; ? = inconclusive; nt = not tested or not shown; ! = repeats disagree.
SMILES,CAL PDZ FP-1,CAL PDZ FP-2,S100A4 MyoIIA,ERAP1 inh,SIRT5 block,DENV2 CPE
COc1ccc(NC(=O)N(C)C[C@@H]2Oc3ccc(NC(=O)NC(C)C)cc3C(=O)N([C@@H](C)CO)C[C@H]2C)cc1,nt,nt,0,-1,-1,-1
CCCNC(=O)Nc1ccc2c(c1)C(=O)N(C)[C@@H]1CC[C@H](CC(=O)NCCCN(C)C)O[C@H]1CO2,nt,nt,18,-1,1,0
COc1ccc(NC(=O)N(C)C[C@@H]2Oc3ccc(NS(=O)(=O)c4cccs4)cc3CC(=O)N([C@@H](C)CO)C[C@H]2C)cc1,nt,nt,nt,nt,nt,4
CCCNC(=O)N[C@H]1C=C[C@@H](CC(=O)NC2CCCCC2)O[C@@H]1CO,nt,nt,15,1,0,-8
CCN1CC2=C(OC(N)=C(C#N)C2c2cccs2)/C(=C/c2cccs2)C1 (stereo unspecified),43*,0,nt,nt,nt,nt
C[C@H](CO)N1C[C@H](C)[C@H](CN(C)S(=O)(=O)c2ccc(F)cc2)OCCCC[C@H](C)Oc2ccc(NC(=O)CCCN(C)C)cc2C1=O,nt,nt,2,1,-3,34*
CNC[C@@H]1Oc2ccc(NS(=O)(=O)c3ccc(Cl)cc3)cc2CC(=O)N([C@@H](C)CO)C[C@@H]1C,nt,nt,-2,3,1,41*
COc1cccc(NC(=O)N2C[C@H](O)COC[C@@H]3O[C@H](CC(=O)NC4Cc5ccccc5C4)CC[C@H]32)c1,nt,nt,1,0,1,-1
COc1ccc(NC(=O)N(C)C[C@H]2Oc3c(NC(=O)c4nc5ccccc5s4)cccc3C(=O)N([C@@H](C)CO)C[C@H]2C)cc1,-3,-2,1,2,20*!,32*!
C[C@@H]1CCCCO[C@H](CN(C)S(=O)(=O)c2ccc(Cl)cc2)[C@H](C)CN([C@@H](C)CO)C(=O)c2cc(N(C)C)ccc2O1,nt,nt,0,3,21*,-10
CNC[C@@H]1Oc2c(NS(=O)(=O)c3ccc(F)cc3)cccc2C(=O)N([C@H](C)CO)C[C@H]1C,nt,nt,?,nt,3,21*
CCC(=O)N[C@H]1CC[C@@H](CC(=O)NCc2ccc(OC)cc2)O[C@@H]1CO,nt,nt,7,-3,2,?
O=C(O)CN1C(=O)/C(=C2\SC(=S)N(C(Cc3ccccc3)C(=O)O)C2=O)c2ccccc21 (stereo unspecified),1,4,5,10,17*,-3
CCCC(=O)Nc1ccc2c(c1)C(=O)N(C)C[C@@H](OC)[C@@H](C)CN(Cc1ccccn1)[C@H](C)CO2,nt,nt,7,-2,-7,-3
Cc1ccc(S(=O)(=O)N[C@@H]2CC[C@@H](CCNC(=O)C3CCCC3)O[C@H]2CO)cc1,nt,nt,-1,1,5,-2
CC1=C2[C@@H](c3ccccc3)OB(O)C[C@@H]2[C@@H]2C(=O)N(Cc3ccccc3)C(=O)[C@@H]2C1,nt,nt,-3,0,-3,-7
COCCNC(=O)C[C@@H]1C[C@H]2c3cc(NC(=O)c4ccc5c(c4)OCO5)ccc3O[C@H]2[C@H](CO)O1,nt,nt,8,0,5,-3
COc1ccc(S(=O)(=O)Nc2ccc3c(c2)C(=O)N([C@@H](C)CO)C[C@H](C)[C@H](CN(C)S(=O)(=O)c2ccccc2)OCCCC[C@@H](C)O3)cc1,nt,nt,11,4,15*,8
Cc1noc(C)c1S(=O)(=O)Nc1ccc2c(c1)C(=O)N([C@H](C)CO)C[C@H](C)[C@@H](CN(C)Cc1ccncc1)OCCCC[C@@H](C)O2,nt,nt,4,0,9,-7
C[C@@H]1CN([C@H](C)CO)C(=O)c2cccc(NC(=O)Nc3ccccc3)c2O[C@@H]1CN(C)Cc1ccc(Cl)c(Cl)c1,nt,nt,-1,4,8,76*
CCOC(=O)Cc1csc(NC(=O)Cn2cnc3c2c(=O)n(C)c(=O)n3C)n1,-7,nt,3,0,25*,nt
CN(C)c1ccc2c(c1)[C@@H]1C[C@H](CC(=O)NCc3ccccc3)O[C@@H](CO)[C@@H]1O2,nt,nt,-4,0,8,21*
O=C(Cc1ccc(F)cc1)Nc1nc(-c2ccc(F)c(F)c2)cs1,-6,-2,-4,1,16*,?
N#CC1(NC(=O)CSc2ccccn2)CCCCC1,-3,-2,-8,0,-2,111*
Cc1ccc(S(=O)(=O)N(C)c2ccc(OC(C)C(=O)N3CCCC3)cc2)cc1C (stereo unspecified),6,0,-3,2,-2,-5
SMILES,CAL PDZ FP-1,CAL PDZ FP-2,S100A4 MyoIIA,ERAP1 inh,SIRT5 block,DENV2 CPE
O=C(C[C@@H]1C=C[C@@H](NC(=O)Cc2cccnc2)[C@H](CO)O1)Nc1ccc(-c2ccccc2)cc1,nt,nt,1,4,-2,19
O=C(c1cccnc1)N1CC2(C1)[C@H](c1ccccc1)[C@H](CO)N2C(=O)C1CCC1,nt,nt,57,-3,1,44*
O=S(=O)(N[C@@H]1CC[C@H](CCn2cc(-c3ccccc3F)nn2)O[C@H]1CO)c1ccc(Cl)cc1,nt,nt,2,0,2,18
O=C(NCc1ccccc1)c1ccc2c(c1)C(=O)N(Cc1cccnc1)C2=O,-1,-2,6,2,2,?
Cc1noc(C)c1NC(=O)Nc1ccc2c(c1)C(=O)N([C@@H](C)CO)C[C@H](C)[C@@H](CN(C)C(=O)Nc1cccc3ccccc13)OCCCC[C@@H](C)O2,nt,nt,nt,nt,nt,8
C[C@@H]1CN([C@@H](C)CO)C(=O)c2cc(-c3ccccc3F)cnc2O[C@@H]1CN(C)C(=O)C1CCOCC1,nt,nt,3,-1,-1,60*
O=C(C[C@@H]1C[C@H]2c3cc(NC(=O)C4CCC4)ccc3O[C@H]2[C@@H](CO)O1)NCCN1CCCCC1,nt,nt,1,1,4,8
CCCNC(=O)N1C[C@@H]2[C@H](c3ccccc31)[C@H](CO)N2C(=O)Nc1ccc(F)cc1,nt,nt,5,1,0,-2
C[C@H]1CN([C@@H](C)CO)C(=O)c2cc(NC(=O)CCC(F)(F)F)ccc2O[C@@H]1CN(C)S(C)(=O)=O,nt,nt,-6,-4,2,21*
CCN1[C@@H]2Cn3c(cccc3=O)[C@H]1[C@@H](C(=O)NC1Cc3ccccc3C1)[C@@H]2CO,nt,nt,nt,nt,-4,1
CNC[C@H]1Oc2ccc(NC(=O)NC(C)C)cc2C(=O)N([C@@H](C)CO)C[C@@H]1C,nt,nt,4,1,-3,28*
C[C@@H]1CN([C@@H](C)CO)C(=O)c2cc(NC(=O)CCC(F)(F)F)ccc2O[C@@H]1CN(C)Cc1ccc(-c2ccccc2)cc1,nt,nt,-2,nt,-1,8
C[C@@H]1CCCCO[C@H](CN(C)Cc2ccc(C(F)(F)F)cc2)[C@@H](C)CN([C@H](C)CO)C(=O)c2cc(NC(=O)c3ccccc3)ccc2O1,nt,nt,-5,2,5,12
Cc1ccc(-c2ccc3c(c2)O[C@H](CN(C)Cc2cccnc2)[C@H](C)CN([C@@H](C)CO)S3(=O)=O)cc1,nt,nt,-6,0,15*,-1
Cc1cccc(S(=O)(=O)N2CC[C@@H]3[C@H](CO)Nc4ccc(C#Cc5ccc(F)cc5)cc4[C@@H]32)c1,nt,nt,97*,3,6,0
